Measured values from ChEMBL document CHEMBL1132257, “Apstatin analogue inhibitors of aminopeptidase P, a bradykinin-degrading enzyme” (J Med Chem, 1999).

Legend:
[1] = biological target: T1, Xaa-Pro aminopeptidase 1 (Homo sapiens, UniProt Q9NQW7); assay: Inhibition against cytosolic Aminopeptidase P from human heart.
Method in brief: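 Human heart homogenate in 0.1 M potassium phosphate pH 6.8: the 40000g supernatant, or enzyme partly purified on TNB-thiol agarose with dithiothreitol elution and exchange into Hepes. Assayed with 0.5 mM Arg-Pro-Pro, 0.1 M Hepes pH 8.0; arginine measured by fluorescence. IC50 by linear regression, 10 concentrations in triplicate.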

[2] = Inhibition against Aminopeptidase P from Escherichia coli.
Method in brief: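 Recombinant E. coli AP-P, preincubated with 0.73 mM MnCl2 (0.02 mM residual in assay). Hydrolysis of 0.5 mM Arg-Pro-Pro in 0.1 M Hepes pH 8.0 tracked by fluorescence of free arginine. IC50 by linear regression of rate vs log inhibitor concentration over 10 concentrations, triplicate each.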

[3] = biological target: T1, Xaa-Pro aminopeptidase 1; assay: Inhibition against Aminopeptidase P from human platelets.
Method in brief: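 Enzyme from human platelets: washed in PBS with prostacyclin, freeze-thawed, sonicated; the 43000g 2 h supernatant was used. Substrate 0.5 mM Arg-Pro-Pro, 0.1 M Hepes pH 8.0, fluorimetric arginine read-out. IC50 from triplicate rates at 10 concentrations, by linear regression of rate vs log concentration.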

[4] = Inhibition against Aminopeptidase P from bovine.; assay type: single protein
Method in brief: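 Source was bovine lung membrane-bound enzyme purified to homogeneity. Substrate 0.5 mM Arg-Pro-Pro, 0.1 M Hepes pH 8.0, with fluorimetric detection of released arginine. IC50 by linear regression of rate vs log [inhibitor] (linear part), using 10 concentrations near a preliminary estimate, in triplicate.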

[5] = biological target: Xaa-Pro aminopeptidase 2 (Homo sapiens, UniProt O43895); assay: Inhibition against membrane bound human aminopeptidase P
Xaa-Pro aminopeptidase 2 (Homo sapiens, UniProt O43895), sequence (O43895 whole entry): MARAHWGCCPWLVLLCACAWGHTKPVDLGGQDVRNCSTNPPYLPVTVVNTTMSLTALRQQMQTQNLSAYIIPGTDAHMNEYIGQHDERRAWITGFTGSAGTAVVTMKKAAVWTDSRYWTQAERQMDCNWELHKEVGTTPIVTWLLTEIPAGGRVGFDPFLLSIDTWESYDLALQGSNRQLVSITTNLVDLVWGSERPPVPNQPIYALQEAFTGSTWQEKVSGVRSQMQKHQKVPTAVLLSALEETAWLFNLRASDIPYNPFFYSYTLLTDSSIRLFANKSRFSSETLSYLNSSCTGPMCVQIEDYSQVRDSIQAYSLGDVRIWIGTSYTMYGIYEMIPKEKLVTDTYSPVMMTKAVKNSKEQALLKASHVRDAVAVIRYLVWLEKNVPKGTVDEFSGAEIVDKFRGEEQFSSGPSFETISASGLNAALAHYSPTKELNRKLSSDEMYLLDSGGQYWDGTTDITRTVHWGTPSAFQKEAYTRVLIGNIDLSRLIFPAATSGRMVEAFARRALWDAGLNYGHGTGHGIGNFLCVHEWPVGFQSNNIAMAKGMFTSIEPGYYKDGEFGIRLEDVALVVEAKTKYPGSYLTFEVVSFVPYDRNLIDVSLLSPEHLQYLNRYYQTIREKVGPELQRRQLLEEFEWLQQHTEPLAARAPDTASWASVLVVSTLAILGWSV
Method in brief: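 Partially purified membrane-bound AP-P from human or cynomolgus lung, released from microsomes by phosphatidylinositol-specific phospholipase C and then centrifuged. Triplicate rates at 10 inhibitor levels; IC50 by linear regression of the linear part of the rate vs log concentration plot.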

[6] = biological target: T2, Xaa-Pro aminopeptidase 2 (Rattus norvegicus, UniProt Q99MA2); assay: Activity against membrane bound rat aminopeptidase P
T2 sequence (Q99MA2 whole entry): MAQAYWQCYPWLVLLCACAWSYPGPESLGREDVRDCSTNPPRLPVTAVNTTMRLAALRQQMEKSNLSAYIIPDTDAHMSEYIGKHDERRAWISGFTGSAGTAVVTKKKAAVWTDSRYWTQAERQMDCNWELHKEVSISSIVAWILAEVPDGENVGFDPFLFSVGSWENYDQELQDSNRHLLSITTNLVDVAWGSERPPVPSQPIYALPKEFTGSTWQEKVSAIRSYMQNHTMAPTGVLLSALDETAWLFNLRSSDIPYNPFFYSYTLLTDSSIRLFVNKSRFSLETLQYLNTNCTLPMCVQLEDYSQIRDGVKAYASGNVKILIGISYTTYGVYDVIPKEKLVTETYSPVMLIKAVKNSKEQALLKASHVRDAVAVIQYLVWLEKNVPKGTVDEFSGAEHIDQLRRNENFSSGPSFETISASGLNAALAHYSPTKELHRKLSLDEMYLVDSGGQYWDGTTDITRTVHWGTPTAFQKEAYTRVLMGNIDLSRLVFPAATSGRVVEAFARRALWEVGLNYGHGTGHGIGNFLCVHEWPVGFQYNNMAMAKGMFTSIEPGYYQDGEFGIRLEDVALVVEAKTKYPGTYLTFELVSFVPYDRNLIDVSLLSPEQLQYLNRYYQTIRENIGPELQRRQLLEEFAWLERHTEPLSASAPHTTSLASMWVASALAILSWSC
Method in brief: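 Membrane-bound AP-P purified to homogeneity from rat lung; 0.5 mM Arg-Pro-Pro substrate in 0.1 M Hepes, pH 8.0; free arginine release read by fluorescence. IC50 from 10 inhibitor concentrations around an approximate value, each in triplicate, by linear regression of the linear portion of rate vs log inhibitor concentration.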

T1 sequence (Q9NQW7 whole entry): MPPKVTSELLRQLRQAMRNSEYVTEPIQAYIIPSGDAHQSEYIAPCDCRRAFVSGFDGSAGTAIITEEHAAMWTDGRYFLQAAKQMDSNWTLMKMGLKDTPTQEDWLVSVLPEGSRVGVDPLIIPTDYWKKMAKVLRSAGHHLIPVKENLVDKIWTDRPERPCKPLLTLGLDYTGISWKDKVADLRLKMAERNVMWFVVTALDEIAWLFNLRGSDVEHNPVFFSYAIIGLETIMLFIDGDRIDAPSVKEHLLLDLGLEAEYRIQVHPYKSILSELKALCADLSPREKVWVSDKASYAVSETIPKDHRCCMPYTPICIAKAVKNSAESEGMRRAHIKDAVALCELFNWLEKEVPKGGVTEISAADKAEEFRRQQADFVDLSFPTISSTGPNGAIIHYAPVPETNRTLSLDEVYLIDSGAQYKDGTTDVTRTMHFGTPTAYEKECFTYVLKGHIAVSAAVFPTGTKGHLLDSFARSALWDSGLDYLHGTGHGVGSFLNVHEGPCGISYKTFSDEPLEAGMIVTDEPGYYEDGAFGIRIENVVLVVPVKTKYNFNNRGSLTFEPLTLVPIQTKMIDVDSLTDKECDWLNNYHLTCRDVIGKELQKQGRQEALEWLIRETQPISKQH

IC50 [1] | IC50 [2] | IC50 [3] | IC50 [4] | IC50 [5] | IC50 [6] | SMILES
> 2000 µM | 160 µM | > 2000 µM | > 2000 µM | – | – | C[C@H](NC(=O)[C@@H]1CCCN1C(=O)[C@@H]1C[C@@H](O)CN1C(=O)[C@@H](O)[C@H](N)Cc1ccccc1)C(N)=O
21 µM | 9 µM | 18 µM | 9.4 µM | – | – | C[C@H](NC(=O)[C@@H]1CCCN1C(=O)[C@@H]1CCCN1C(=O)[C@@H](O)[C@H](N)Cc1ccccc1)C(N)=O
45 µM | 16 µM | 250 µM | 1300 µM | – | – | NC(=O)[C@@H]1CCCN1C(=O)[C@@H]1CCCN1C(=O)[C@@H](O)[C@H](N)Cc1ccccc1
82 µM | 41 µM | – | 34 µM | – | – | C[C@H](NC(=O)[C@@H]1CCCN1C(=O)[C@@H]1CSCN1C(=O)[C@@H](O)[C@H](N)Cc1ccccc1)C(N)=O
6.3 µM | – | – | 10 µM | 29 µM | 3.4 µM | C[C@H](NC(=O)[C@@H]1CCCN1C(=O)C1CCCC1S)C(N)=O (stereo in doubt; 12)
53 µM | > 3000 µM | – | 300 µM | 390 µM | 150 µM | C[C@H](NC(=O)[C@@H]1CCCN1C(=O)C1CCCC1S)C(N)=O (stereo in doubt; 13)
> 3000 µM | 130 µM | – | 50 µM | – | – | C[C@H](NC(=O)[C@@H]1CCCN1C(=O)C1CCCCC1C(=O)NO)C(N)=O (stereo in doubt; 14)
> 2000 µM | > 2000 µM | – | > 500 µM | – | – | C[C@H](NC(=O)[C@@H]1CCCN1C(=O)C1CCCCC1C(=O)NO)C(N)=O (stereo in doubt; 15)
> 5000 µM | 2000 µM | – | > 5000 µM | – | – | C[C@H](NC(=O)[C@@H]1CCCN1C(=O)C1CCCCC1C(=O)NO)C(N)=O (stereo in doubt; 16)
